From PubChem
A selection: hits, their analogues and other compounds. The true share with any hit is near 4.7%.
Cl transport mod = KCC2 cotransporter modulators, thallium flux, primary screen, cell-based, HEK293 KCC2, FluoZin-2 fluorescence, MLSMR | Solute carrier family 12 member 5 (Homo sapiens), Q9H2X9 | KCC2 cells, thallium flux FluoZin-2 fluorescence | B-score of Tl+ flux slope (higher = more flux/activation; lower = inhibition) at 10 µM | 2.2% of 190,000 active;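 active = thallium flux slope and its plate-corrected score both differing from the plate sample mean at a set confidence after two filtering rounds, in either direction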;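 note: slope of fluorescence scaled to starting intensity during 10 to 20 s after thallium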
RGS4 inh = RGS4 inhibitors, primary screen, cell-based, HEK293 M3R inducible RGS4, calcium flux; Regulator of G-protein signaling 4 (Homo sapiens), P49798; Fluo-4 calcium flux; stronger effect = higher value; triggered by carbachol at its EC20; B-score at 10 µM; 0.45% of 310,000 active;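 active = B-score, a plate-corrected calcium signal, over three deviations above library mean, with baseline fluorescence within five deviations of library mean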;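 note: RGS4 expression induced by doxycycline in cells with stable M3 receptor; B-score is computed from the integrated fluorescence ratio over baseline after carbachol; higher B-score means a larger calcium signal and so more RGS4 inhibition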
Target sequence (P49798 whole entry, looked up): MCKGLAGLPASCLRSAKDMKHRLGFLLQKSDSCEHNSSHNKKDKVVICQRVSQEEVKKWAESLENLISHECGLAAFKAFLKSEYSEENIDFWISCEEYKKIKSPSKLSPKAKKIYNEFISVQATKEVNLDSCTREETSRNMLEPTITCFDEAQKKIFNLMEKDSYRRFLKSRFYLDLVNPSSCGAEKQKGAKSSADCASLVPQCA
MrgX1 antagonist = antagonists of human MrgX1 receptor, primary screen, HEK293 cells, Fluo-4 calcium flux; BAM8-22 antagonism; stronger effect = lower value; AID 588676, 2011; 1.3% of 310,000 active; Mas-related G-protein coupled receptor member X1 (Homo sapiens), Q96LB2; B-score at 10 µM;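 active = calcium-response B-score plate-corrected more than 3 library SD below zero, starting fluorescence within 5 deviations, no agonist response on first addition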;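 note: peak minus trough fluorescence over baseline after final BAM8-22 challenge near maximal dose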
Target sequence (Q96LB2 whole entry, looked up): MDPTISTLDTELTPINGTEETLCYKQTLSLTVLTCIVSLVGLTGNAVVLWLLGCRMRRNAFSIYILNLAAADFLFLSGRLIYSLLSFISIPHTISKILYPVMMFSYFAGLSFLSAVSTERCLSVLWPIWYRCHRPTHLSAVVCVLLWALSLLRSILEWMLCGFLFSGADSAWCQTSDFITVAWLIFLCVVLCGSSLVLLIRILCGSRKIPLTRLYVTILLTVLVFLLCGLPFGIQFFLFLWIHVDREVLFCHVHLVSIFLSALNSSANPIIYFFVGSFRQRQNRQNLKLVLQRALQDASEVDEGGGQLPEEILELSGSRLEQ
RGS4 act = RGS4 potentiators or activators, primary screen, cell-based, HEK293 M3R inducible RGS4, calcium flux; carbachol calcium flux Fluo4; stronger effect = lower value; B-score at 10 µM; 0.92% of 310,000 active;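 active = B-score of the integrated calcium signal more than 4 SD below the library mean, with starting fluorescence not abnormally high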;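 note: negative B-score means reduced calcium response which marks RGS4 activation or potentiation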
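System – HEK293 FlpIn-TREx cells, stable M3R, doxycycline-inducible RGS4 · Reagent – ECmax carbachol challenge · Times – compound preincubation 20 min at room temperature before agonist · Technique – Fluo4 fluorescence kinetic imaging of calcium · Measure – B score of integrated Fluo4 ratio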
MrgX1 agonist = agonists of human MrgX1 receptor, primary screen, HEK293 cells, Fluo-4 calcium flux | B-score at 10 µM | Mas-related G-protein coupled receptor member X1 (Homo sapiens), Q96LB2 | 0.44% of 310,000 active | Fluo-4 calcium fluorescence, agonist mode; stronger effect = higher value;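 active = calcium response B-score plate-corrected fluorescence ratio at least 3 library SD, with starting fluorescence B-score inside 5 SD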
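times = overnight plating, then 30 min 37 °C plus 30 min room-temperature dye loading | assay system = stable human MrgX1 HEK293 cell line | input = fifteen thousand cells per well | signal = kinetic calcium dye fluorescence, Fluo-4 NW | dosing = compound delivered in addition one of three | read-out = B-scored fluorescence response ratio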
MrgX1 PAM = positive allosteric modulators of MrgX1, primary screen, HEK293 cells, Fluo-4 calcium flux. Mas-related G-protein coupled receptor member X1 (Homo sapiens), Q96LB2. FDSS; stronger effect = higher value. B-score at 10 µM. 0.63% of 310,000 active;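 active = plate-corrected calcium response at least 3 library SD above typical, normal starting fluorescence, not activating the receptor alone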;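 note: compound read alongside a low EC10 to EC30 dose of BAM8-22 agonist; peak minus trough fluorescence over baseline measured at the second addition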
KCC2 secondary = KCC2 modulators in sodium-free buffer, confirmation, cell-based, HEK293 KCC2, thallium flux, secondary assay; shares compounds with Cl transport mod; FluoZin2 fluorescence; stronger effect = higher value; normalised thallium flux (F/F0 slope) at 10 µM; 15% of 3,700 active;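 active = thallium flux slope above the same plate's solvent-only control mean plus 3 SD; inconclusive = the two replicate wells disagree; inactive = no significant difference from solvent-only control wells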
KCC2 bumet counter = thallium flux persisting under bumetanide in KCC2 cells, confirmation, counter-screen for KCC2 modulator project, cell-based, HEK293 KCC2, FluoZin2, secondary assay 3; shares compounds with Cl transport mod; HEK293-KCC2 + bumetanide/ouabain; stronger effect = higher value; normalized thallium flux at 10 µM; 49% of 3,700 active; AID 1714, 2009;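 active = thallium entry rate above the same plate's blocked-transporter control wells by more than 3 SD; inconclusive = the two repeat wells disagree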;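 note: raw slope of fluorescence over initial fluorescence between 10 and 20 s after thallium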
KCC2 secondary2 = KCC2 modulators without ouabain present, confirmation, cell-based, HEK293 KCC2, thallium flux, FluoZin2, secondary assay 2; shares compounds with Cl transport mod; 23% of 3,700 active; AID 1715, 2009; normalized thallium flux at 10 µM; thallium flux FluoZin2 fluorescence; actives lie on both sides; F/F0 rise rate, 10–20 s post-thallium;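 active = thallium flux slope more than 3 SD above or below the plate's solvent-only control mean, mostly below; inconclusive = the two repeat wells disagreed; inactive = no significant shift from solvent-only controls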;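 note: raw slope with 0.1% DMSO as baseline and bumetanide as block control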
HEK counter1 = thallium flux modulation in parental HEK cells, confirmation, counter-screen for KCC2 modulator project, cell-based, counterscreen 1 | shares compounds with Cl transport mod | HEK293 parental cells, thallium flux FluoZin2, ouabain; baseline-ratio fluorescence slope, 10–20 s after thallium | thallium flux rate (normalised fluorescence) at 10 µM | 46% of 3,700 active | AID 1716, 2009;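 active = thallium flux rate significantly above the same plate's solvent-only control wells, beyond their mean plus 3 SD; inconclusive = the two replicate wells gave conflicting results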
KCC2 ouabain = KCC2 inhibitors and activators, ouabain retest, confirmation, HEK-KCC2 cells; shares compounds with Cl transport mod; HEK293-KCC2, thallium flux FluoZin2 fluorescence; bidirectional: low = inhibitor, high = activator; raw Tl+ flux slope (below DMSO = inhibition, above = activation) at 10 µM; 48% of 3,700 active;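 active = thallium flux slope beyond 3 SD from same-plate DMSO control mean in most replicates, usually higher, sometimes lower; inconclusive = repeat tests gave conflicting results; inactive = no significant difference from controls in most replicates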;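 note: slope of initial-normalized fluorescence between seconds 10 and 20 after thallium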
HEK293 Tl flux2 = native HEK Tl+ uptake effects, second counter-screen – HEK cells, counterscreen 2, counter-screen for KCC2 modulator project, confirmation | shares compounds with Cl transport mod | HEK293 parental, thallium flux FluoZin-2 fluorescence slope | thallium flux slope at 10 µM | 33% of 3,700 active;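 active = thallium flux slope above the same plate's solvent-control mean plus 3 SD in both duplicate wells; inconclusive = duplicate wells that disagreed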;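 note: run without ouabain in cells lacking the KCC2 cotransporter; slope of fluorescence scaled to its starting value between 10 and 20 s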
Numbers without * were called inactive; i = inactive; ? = inconclusive; / = not tested or not shown.

SMILES	Cl transport mod	RGS4 inh	MrgX1 antagonist	RGS4 act	MrgX1 agonist	MrgX1 PAM	KCC2 secondary	KCC2 bumet counter	KCC2 secondary2	HEK counter1	KCC2 ouabain	HEK293 Tl flux2
CN(C(=O)CSc1nc2cc(Cl)ccc2c(=O)n1Cc1ccco1)C1CCS(=O)(=O)C1 (configuration not stated)	12*	i	i	i	i	i	0.0108	0.0144*	0.0317	0.0163*	?	0.0117
COC(=O)[C@@H](NC(=O)O[C@@H]1C(=O)c2ccc(OC)cc2O[C@H]1c1cccc(C(F)(F)F)c1)C(C)C	5.57*	i	i	i	i	i	0.00644	0.0107*	0.0311	0.0146*	?	0.013*
Cc1cc2nc(CO)[nH]c2cc1C	-0.528	i	i	i	i	i	/	/	/	/	/	/
FC(F)(F)c1nc2ccccc2nc1N/N=C\c1ccccc1	/	i	i	i	i	i	0.00732	0.00588*	0.0295	0.0086	0.02	0.0121
Cc1ccc(OCC(=O)NCCNC(=O)c2cnccn2)cc1	/	i	i	i	i	i	/	/	/	/	/	/
O=C(CN(C(=O)c1csnn1)c1ccc(F)cc1)NCc1ccc2c(c1)OCO2	/	i	i	i	i	i	/	/	/	/	/	/
COC(=O)C1=NN(C(=O)c2ccccc2)C(C)(O)C1 (configuration not stated)	/	i	i	i	i	i	/	/	/	/	/	/
CC1=NN(C(=O)c2ccc(Br)cc2)C(O)(C(F)(F)OC(F)(F)F)C1 (configuration not stated)	6.07*	i	i	i	i	i	0.00941	0.00988*	0.0309	0.00879*	0.0289*	?
CCN(CC)c1ccc2cc(C(=O)Nc3ccccn3)c(=O)oc2c1	i	i	i	i	i	i	0.00312*	?	0.0156*	0.00366*	0.00541*	0.00648*
COc1ccc(CC(=O)Nc2ccc(S(=O)(=O)Nc3nc(C)cc(C)n3)cc2)cc1	-5.89*	i	i	i	i	i	0.00898	0.009*	0.0328	0.0077	0.022	0.0107
CCN(CC(=O)Nc1c(F)cccc1F)C(=O)/C=C/c1cn(Cc2ccccc2)nc1-c1cccnc1	/	i	i	i	i	i	/	/	/	/	/	/
CC(C)c1ccccc1NC(=O)CN1C(=O)c2ccccc2C1=O	/	i	i	i	i	i	/	/	/	/	/	/
Cc1cc(C)c(C#N)c(OCC(=O)c2ccccc2)n1	-0.616	i	i	i	i	i	0.0176	0.00489	?	0.00726	0.0148	0.0101
O=C(NCC1COc2ccccc2O1)c1cccc(S(=O)(=O)NCc2ccccc2)c1 (configuration not stated)	/	i	i	i	i	i	/	/	/	/	/	/
O=C(O)C1=C[C@H](c2csc3ccccc23)C[C@H](OCc2ccc(CO)cc2)O1	0.786	i	i	i	i	i	/	/	/	/	/	/
O=C(NCC1CC1)c1ccccc1Cl	/	i	i	i	i	i	/	/	/	/	/	/
Cc1nn2c(NCC(C)C)c3c(nc2c1-c1ccccc1)CCC3	9.49*	i	i	i	i	i	0.00882	0.00515	0.0301	0.00733	0.0183	0.0108
O=C(O)c1sccc1SCc1ccc(Cl)cc1Cl	/	i	i	i	i	i	0.0153	0.00483	0.0217*	0.00554*	0.011*	0.00821
Cc1ccc(NC(=O)CSc2nccn2Cc2ccccc2)cc1C	-3.07*	i	i	i	i	i	?	0.00416	0.029	0.00528*	0.0198*	0.0092
CC(NCc1ccc(F)cc1)C(=O)Nc1cc(S(=O)(=O)N2CCCCC2)ccc1Cl (configuration not stated)	-4.74*	i	i	i	i	i	0.0105	0.00803*	?	0.00645	0.0158*	0.0103
CCOC(=O)n1c(O)c(N=NC(N)=S)c2cc(C)ccc21	17.8*	i	i	i	i	i	0.0159	0.0384*	?	0.0143*	0.0311*	0.0163*
COC(=O)c1sc(NC(=O)/C=C/c2ccccc2Cl)nc1C	0.377	i	i	i	i	i	/	/	/	/	/	/
O=C1c2cccc3cccc(c23)C(=O)N1Cc1cccnc1	-0.0375	i	i	i	i	i	/	/	/	/	/	/
N#C/C(=C\c1ccccc1)C(=O)Nc1ccccn1	/	i	i	i	i	i	/	/	/	/	/	/
Cc1c(C(=O)NCCSCc2ccc(F)cc2)cnn1-c1ccc(Cl)cc1	-3.83*	i	i	i	i	i	0.00704	0.00473	?	0.00642	0.0169*	0.00983
Cc1cccc(NC(=O)CSc2cccc3cccnc23)c1	/	i	i	i	i	i	/	/	/	/	/	/
